From ChEMBL document CHEMBL4004818, “Montagnuphilones A-G, Azaphilones from Montagnulaceae sp. DM0194, a Fungal Endophyte of Submerged Roots of Persicaria amphibia” (J Nat Prod, 2017)

Test system: RAW264.7
Assay: Antiinflammatory activity in mouse RAW264.7 cells assessed as inhibition of LPS-induced nitric oxide production preincubated for 2 hrs followed by LPS stimulation measured after 18 hrs by Griess assay
Assay type: functional, cell-based
Details: not given
Procedure, shortened: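 LPS-activated RAW264.7 macrophages; nitric oxide production measured and IC50 derived; L-NAME as positive control; triplicate experiments.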

Row | SMILES | IC50
1 | Cc1cc(O)cc(O)c1C(=O)O[C@@]1(C)C(=O)C2=C(C=C(/C=C/CO)OC2)C[C@H]1O | 9.2 µM
2 | Cc1cc(O)cc(O)c1C(=O)O[C@@H]1CC2=C(CO[C@](O)(CCCO)C2)C(=O)[C@]1(C)O (relative stereo) | 25.5 µM
3 | Cc1cc(O)cc(O)c1C(=O)O[C@@H]1CC2=C(COC(CCC(=O)O)=C2)C(=O)[C@]1(C)O (relative stereo) | 39.6 µM
4 | COC(=O)[C@@H](N)CCCNC(=N)N[N+](=O)[O-] [L-NAME] | 30.6 µM

Test system: not listed separately
Assay: Cytotoxicity against LPS-induced mouse RAW264.7 cells assessed as cell survival up to 100 uM by MTT assay relative to control
Assay type: cell-based
Details: LPS-induced RAW264.7 cells, read-out: Survival
Procedure, shortened: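 MTT viability assay on LPS-activated RAW264.7 cells, the same cells used for the NO assay; tested at concentrations up to 100 μM; triplicate experiments.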

Row | SMILES | viability
5 | Cc1cc(O)cc(O)c1C(=O)O[C@@]1(C)C(=O)C2=C(C=C(/C=C/CO)OC2)C[C@H]1O | 90%
6 | Cc1cc(O)cc(O)c1C(=O)O[C@@H]1CC2=C(CO[C@](O)(CCC(=O)O)C2)C(=O)[C@]1(C)O (relative stereo) | 90%
7 | Cc1cc(O)cc(O)c1C(=O)O[C@@H]1CC2=C(CO[C@@](O)(CCCO)C2)C(=O)[C@]1(C)O (relative stereo) | 90%
8 | Cc1cc(O)cc(O)c1C(=O)O[C@@H]1CC2=C(COC(/C=C/C(=O)O)=C2)C(=O)[C@]1(C)O (relative stereo) | 90%
9 | Cc1cc(O)cc(O)c1C(=O)O[C@@H]1CC2=C(CO[C@](O)(CCCO)C2)C(=O)[C@]1(C)O (relative stereo) | 90%
10 | Cc1cc(O)cc(O)c1C(=O)O[C@@H]1CC2=C(CO[C@@](O)(CCC(=O)O)C2)C(=O)[C@]1(C)O (relative stereo) | 90%
11 | Cc1cc(O)cc(O)c1C(=O)O[C@@H]1CC2=C(COC(CCC(=O)O)=C2)C(=O)[C@]1(C)O (relative stereo) | 90%
